The values that follow come from ChEMBL document CHEMBL2331466, “Neolignanamides, lignanamides, and other phenolic compounds from the root bark of Lycium chinense” (J Nat Prod, 2013).

SMILES strings stand for the structures.

Assay [1] can be described thus: Antioxidant activity assessed as inhibition of xanthine-xanthine oxidase generated superoxide anion radical production by NBT reduction assay. The assay is classed as functional. Put shortly:
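Superoxide produced by xanthine/xanthine oxidase. Final reaction contained xanthine 40 μM, xanthine oxidase 0.05 unit/mL, NBT 50 μM (in 20 mM phosphate buffer, pH 7.4) and graded sample concentrations. Incubated 37 °C for 20 min after adding enzyme. Absorbance read at 560 nm against blanks. Values are means of triplicate determinations.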

The test system of assay [2] is Radical scavenging activity. The assay can be described thus: Antioxidant activity assessed as DPPH radical scavenging activity after 30 mins. The format is functional. Put shortly:
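Test samples at 5−100 μg/mL (120 μL) combined with 30 μL of 0.75 mM DPPH in MeOH, in triplicate. Shaken in the dark at room temperature for 30 min, then absorbance read at 517 nm. Scavenging (%) = (1 − As/A0) × 100. IC50 is the concentration giving 50% DPPH inhibition. Trolox (5−100 μM) served as positive control.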
On the technique in general: The DPPH test is a chemical assay of radical scavenging.

`O=C(/C=C/c1ccc(O)cc1)NCCc1ccc(O)cc1` [N-P-COUMAROYL TYRAMINE]: the half-maximal inhibitory concentration (IC50) (usually the midpoint of a concentration-inhibition curve) was determined as 52.6 µM in assay [1] and 63.5 µM in assay [2].

For `O=C(CCc1ccc(O)c(O)c1)NCCc1ccc(O)cc1`, the half-maximal inhibitory concentration (IC50) in assay [1] worked out at 30.2 µM; in assay [2], 61.2 µM.

On to `COc1cc(O)cc([C@H]2Oc3ccc(/C=C\C(=O)NCCc4ccc(O)cc4)cc3O[C@@H]2C(=O)NCCc2ccc(O)cc2)c1` (relative stereo), for which the IC50 amounted to 44.1 µM in assay [1] and 48.2 µM in assay [2].

Turning to `COc1cc(/C=C(/C(=O)NCCCCNC(C)=O)c2cc(O)c(O)cc2CCC(=O)NCCc2ccc(O)cc2)cc(OC)c1O`, the values for the IC50 in assay [1] and in assay [2] were 52.7 µM and 64.7 µM, respectively.

With `COc1cc(O)cc([C@H]2Oc3ccc(/C=C/C(=O)NCCc4ccc(O)cc4)cc3O[C@@H]2C(=O)NCCc2ccc(O)cc2)c1` (relative stereo), the 50% inhibitory concentration (IC50) in assay [1] was determined as 46.4 µM; in assay [2], 49.8 µM.

In the case of `COc1cc(/C=C\C(=O)NCC(O)c2ccc(O)cc2)ccc1O` (stereo not given), the concentration for half-maximal inhibition (IC50) in assay [1] worked out at 22.2 µM; in assay [2] it was 61.2 µM.

As for `COc1cc2c(c(OC)c1O)[C@H](c1ccc(O)c(O)c1)[C@@H](C(=O)NCCc1ccc(O)cc1)C(C(=O)NCCCCNC(C)=O)=C2` (relative stereo), the figures for the IC50 in assay [1] and in assay [2] were 58 µM and 67 µM, respectively.

Turning to `Cc1c(C)c2c(c(C)c1O)CCC(C)(C(=O)O)O2` (stereo not given) [TROLOX], the half-maximal inhibitory concentration (IC50) in assay [1] worked out at 27.2 µM; in assay [2] it was 33.5 µM.

As for `COc1cc([C@H]2Oc3ccc(/C=C/C(=O)NCCc4ccc(O)cc4)cc3O[C@@H]2CO)ccc1O` (relative stereo), the 50% inhibitory concentration (IC50) in assay [1] was found to be 44.4 µM; in assay [2], 55.2 µM.

On to `O=C(/C=C/c1ccc(O)c(O)c1)NCCc1ccc(O)cc1`, for which the results for the half-inhibitory concentration (IC50) in assay [1] and in assay [2] were 44.1 µM and 47.6 µM, respectively.

For `COc1cc(/C=C(/C(=O)NCCCCNC(C)=O)c2cc(O)c(O)cc2CCC(=O)NCCc2ccc(O)cc2)ccc1O`, the IC50 came out at 56.5 µM in assay [1] and 65.2 µM in assay [2].

As for `COc1cc(/C=C(/C(=O)NCCc2ccc(O)cc2)c2cc(O)c(O)cc2CCC(=O)NCCc2ccc(O)cc2)cc(OC)c1O`, the 50% inhibitory concentration (IC50) in assay [1] is 49.9 µM; in assay [2], 57.1 µM.

Turning to `COc1ccc(/C=C/C(=O)NCCc2ccc(O)cc2)cc1O`, the IC50 worked out at 48.8 µM in assay [1] and 67.7 µM in assay [2].

For the compound `COc1cc([C@H]2Oc3ccc(/C=C\C(=O)NCCc4ccc(O)cc4)cc3O[C@@H]2CO)ccc1O` (relative stereo), the results for the IC50 in assay [1] and in assay [2] were 49.9 µM and 54.1 µM, respectively.

`COc1cc2c(c(OC)c1O)C(c1ccc(O)c(O)c1)C(C(=O)NCCc1ccc(O)cc1)C(C(=O)NCCc1ccc(O)cc1)=C2` (stereo not given): the concentration for half-maximal inhibition (IC50) in assay [1] worked out at 50.1 µM; in assay [2] it was 46.5 µM.
